Values after ≈ are worked out from the molar mass of the structure shown. Active and inactive are the calls of the source. No cut-off for these calls is given here.
What was measured:
Mus musculus [1] = test: Antiinflammatory activity in mouse assessed as inhibition of xylene-induced ear edema at 50 mg/kg, po administered 4 hrs before xylene challenge relative to control; type: functional
Summary of the method: (§1)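 Compound was homogenized in 0.5% CMC-Na and given orally at 50 mg/kg, 0.4 mL/20 g; controls got CMC-Na vehicle only. Xylene was applied to the ear 1, 2, 3, 4, 5 or 24 h after dosing. Edema was measured as the weight difference of 7 mm ear plugs and reported as % reduction versus vehicle controls.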

Mus musculus [2] = test: Antiinflammatory activity in mouse assessed as inhibition of xylene-induced ear edema at 50 mg/kg, po administered 5 hrs before xylene challenge relative to control; type: functional; summary of the method: as §1
Mus musculus [3] = test: Antiinflammatory activity in mouse assessed as inhibition of xylene-induced ear edema at 50 mg/kg, po administered 24 hrs before xylene challenge relative to control; type: functional, organism-based; summary of the method: as §1
Mus musculus [4] = test: Antiinflammatory activity in mouse assessed as inhibition of xylene-induced ear edema at 25 mg/kg, po administered 3 hrs before xylene challenge relative to control; type: functional
Summary of the method: (§2)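 Oral dosing-level study: compound suspended in 0.5% CMC-Na and given po at 25 or 12.5 mg/kg, 0.4 mL/20 g; vehicle controls received CMC-Na. Xylene ear challenge was applied 3 h after dosing. Edema was measured as the ear-plug weight difference and reported as % reduction versus vehicle controls.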

Mus musculus [5] = test: Antiinflammatory activity in mouse assessed as inhibition of xylene-induced ear edema at 12.5 mg/kg, po administered 3 hrs before xylene challenge relative to control; type: functional; summary of the method: as §2
Staphylococcus aureus [6] = test: Antibacterial activity against Staphylococcus aureus RN4220 after 24 hrs by two-fold serial dilution method; type: functional; settings: RN4220, 24 h
Summary of the method: (§3)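 Broth microdilution in Mueller-Hinton broth. Bacteria grown to mid-log phase, diluted 1000-fold, and inoculated at 10⁵ CFU/mL. Test compounds in DMSO, final DMSO not above 0.05%, final concentrations 64-0.5 µg/mL. Incubation 24 h at 37 °C, growth read as absorbance at 650 nm. MIC taken as the lowest concentration giving complete growth inhibition. Run three times.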

Staphylococcus aureus [7] = test: Antibacterial activity against Staphylococcus aureus 209 after 24 hrs by two-fold serial dilution method; type: functional; settings: Staphylococcus aureus, 209, 24 h; summary of the method: as §3
Staphylococcus aureus [8] = test: Antibacterial activity against Staphylococcus aureus 503 after 24 hrs by two-fold serial dilution method; type: functional; settings: Staphylococcus aureus, 503, 24 h; summary of the method: as §3
Streptococcus mutans = test: Antibacterial activity against Streptococcus mutans 3065 after 24 hrs by two-fold serial dilution method; type: functional; settings: Streptococcus mutans, 3065, 24 h
Summary of the method: (§4)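 Broth microdilution in Mueller-Hinton broth over final concentrations of 64–0.5. Bacteria were grown to mid-log phase and diluted 1000-fold, then inoculated at 10⁵ CFU/mL. Compounds were dissolved in DMSO, with final DMSO at most 0.05%. Plates were incubated 24 h at 37 °C and growth read as absorbance at 650 nm. MIC is the concentration giving complete growth inhibition. Three independent runs.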

Escherichia coli [9] = test: Antibacterial activity against Escherichia coli KCTC 1924 after 24 hrs by two-fold serial dilution method; type: functional; settings: KCTC 1924, 24 h; summary of the method: as §4
Escherichia coli [10] = test: Antibacterial activity against Escherichia coli CCARM 1356 after 24 hrs by two-fold serial dilution method; type: functional; settings: CCARM 1356, 24 h; summary of the method: as §4
Pseudomonas aeruginosa [11] = test: Antibacterial activity against Pseudomonas aeruginosa 2742 after 24 hrs by two-fold serial dilution method; type: functional; settings: Pseudomonas aeruginosa, 2742, 24 h; summary of the method: as §4
Pseudomonas aeruginosa [12] = test: Antibacterial activity against Pseudomonas aeruginosa 2004 after 24 hrs by two-fold serial dilution method; type: functional; settings: Pseudomonas aeruginosa, 2004, 24 h; summary of the method: as §4
Salmonella typhimurium = test: Antibacterial activity against Salmonella typhimurium 2421 after 24 hrs by two-fold serial dilution method; type: functional, Salmonella enterica subsp. enterica serovar Typhimurium; settings: Salmonella enterica, 2421, 24 h; summary of the method: as §4
Candida albicans = test: Antifungal activity against Candida albicans 7535 by two-fold serial dilution method; type: functional
Staphylococcus aureus [13] = test: Antibacterial activity against methicillin-resistant Staphylococcus aureus CCARM 3167 after 24 hrs by two-fold serial dilution method; type: functional; settings: CCARM 3167, 24 h; summary of the method: as §3
Staphylococcus aureus [14] = test: Antibacterial activity against methicillin-resistant Staphylococcus aureus CCARM 3506 after 24 hrs by two-fold serial dilution method; type: functional; settings: CCARM 3506, 24 h; summary of the method: as §3
Staphylococcus aureus [15] = test: Antibacterial activity against quinolone-resistant Staphylococcus aureus CCARM 3505 after 24 hrs by two-fold serial dilution method; type: functional; settings: CCARM 3505, 24 h; summary of the method: as §3
Staphylococcus aureus [16] = test: Antibacterial activity against quinolone-resistant Staphylococcus aureus CCARM 3519 after 24 hrs by two-fold serial dilution method; type: functional; settings: CCARM 3519, 24 h; summary of the method: as §3
Staphylococcus aureus [17] = test: Ratio of norfloxacin MIC to compound MIC for methicillin-resistant Staphylococcus aureus CCARM 3506 after 24 hrs by two-fold serial dilution method; type: functional
Staphylococcus aureus [18] = test: Ratio of oxacillin MIC to compound MIC for methicillin-resistant Staphylococcus aureus CCARM 3506 after 24 hrs by two-fold serial dilution method; type: functional
Mus musculus [19] = test: Antiinflammatory activity in mouse assessed as inhibition of xylene-induced ear edema at 50 mg/kg, ip administered 30 mins before xylene challenge relative to control; type: functional
Summary of the method: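 Mice received compound freshly dissolved in DMSO, 50 mg/kg ip at 0.05 mL/20 g body weight; vehicle controls got DMSO alone. After 30 min, 20 µL xylene was applied to the right ear. After a further 30 min, 7 mm plugs were cut from treated and untreated ears and edema taken as their weight difference. Result is % edema reduction versus vehicle controls.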

Mus musculus [20] = test: Antiinflammatory activity in mouse assessed as inhibition of xylene-induced ear edema at 50 mg/kg, po administered 1 hr before xylene challenge relative to control; type: functional; settings: read-out: INH; summary of the method: as §1
Mus musculus [21] = test: Antiinflammatory activity in mouse assessed as inhibition of xylene-induced ear edema at 50 mg/kg, po administered 3 hrs before xylene challenge relative to control; type: functional; summary of the method: as §1
Mus musculus [22] = test: Antiinflammatory activity in mouse assessed as inhibition of xylene-induced ear edema at 50 mg/kg, po administered 2 hrs before xylene challenge relative to control; type: functional; settings: read-out: INH; summary of the method: as §1

N=C(N)N/N=C/c1cn(-c2ccccc2)nc1-c1cccc(Cl)c1
inhibition in vivo at 50 mg/kg (Mus musculus [1]): 4.39% | inhibition in vivo at 50 mg/kg (Mus musculus [2]): 35.2% | inhibition (Mus musculus [3]): inactive | inhibition in vivo at 25 mg/kg (Mus musculus [4]): 39.3% | inhibition in vivo at 12.5 mg/kg (Mus musculus [5]): 56.7% | MIC (Staphylococcus aureus [6]): 2 µg/mL (≈ 5.9 µM) | MIC (Staphylococcus aureus [7]): 2 µg/mL (≈ 5.9 µM) | MIC (Staphylococcus aureus [8]): 2 µg/mL (≈ 5.9 µM) | MIC (Streptococcus mutans): 8 µg/mL (≈ 23.6 µM) | MIC (Escherichia coli [9]): 1 µg/mL (≈ 2.95 µM) | MIC (Escherichia coli [10]): 16 µg/mL (≈ 47.2 µM) | MIC (Pseudomonas aeruginosa [11]): > 64 µg/mL | MIC (Pseudomonas aeruginosa [12]): > 64 µg/mL | MIC (Salmonella typhimurium): 8 µg/mL (≈ 23.6 µM) | MIC (Candida albicans): 1 µg/mL (≈ 2.95 µM) | MIC (Staphylococcus aureus [13]): 1 µg/mL (≈ 2.95 µM) | MIC (Staphylococcus aureus [14]): 1 µg/mL (≈ 2.95 µM) | MIC (Staphylococcus aureus [15]): 2 µg/mL (≈ 5.9 µM) | MIC (Staphylococcus aureus [16]): 2 µg/mL (≈ 5.9 µM) | Ratio (Staphylococcus aureus [17]): 4 | Ratio (Staphylococcus aureus [18]): 64 | inhibition in vivo at 50 mg/kg (Mus musculus [19]): 93.6% | inhibition in vivo at 50 mg/kg (Mus musculus [20]): 26.9% | inhibition in vivo at 50 mg/kg (Mus musculus [21]): 50.9%

COc1ccc2c(c1)c(CC(=O)O)c(C)n2C(=O)c1ccc(Cl)cc1 [INDOMETHACIN]
inhibition in vivo at 50 mg/kg (Mus musculus [1]): 34.9% | inhibition in vivo at 50 mg/kg (Mus musculus [2]): 26.9% | inhibition (Mus musculus [3]): inactive | inhibition in vivo at 25 mg/kg (Mus musculus [4]): 53.9% | inhibition in vivo at 12.5 mg/kg (Mus musculus [5]): 56.3% | inhibition in vivo at 50 mg/kg (Mus musculus [19]): 45.2% | inhibition in vivo at 50 mg/kg (Mus musculus [20]): 29.7% | inhibition in vivo at 50 mg/kg (Mus musculus [22]): 9.93% | inhibition in vivo at 50 mg/kg (Mus musculus [21]): 23%

From ChEMBL document CHEMBL3627681, “Synthesis and biological evaluation of 1,3-diaryl pyrazole derivatives as potential antibacterial and anti-inflammatory agents” (2015)
